≈ marks a conversion by molar mass, not a printed value.
What was measured:
Assay type in all cases: functional
[1] = test system: Staphylococcus aureus; assay: Antibacterial activity against Staphylococcus aureus CIP 53.156 assessed as bacterial growth inhibition incubated for 24 hrs by optical density based microplate reader analysis
Summary of the method: (§1)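 Broth microdilution in LB per CLSI, in triplicate; compounds dissolved in DMSO (stock 5 mg/mL; gentamicin stock 10 mg/mL as positive control), serially diluted 1:2. Wells inoculated with 10⁶ CFU/mL, incubated 24 h at 37 °C, with solvent as negative control. OD 630 nm read before and after incubation; MIC taken as the lowest-concentration clear well. Wells also plated on LB agar for 24 h at 37 °C.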

[2] = test system: Staphylococcus epidermidis; assay: Antibacterial activity against Staphylococcus epidermidis CIP 53.124 assessed as bacterial growth inhibition incubated for 24 hrs by optical density based microplate reader analysis; summary of the method: as §1
[3] = test system: Huh-7; assay: Cytotoxicity against human Huh-7 cells assessed as cell growth inhibition measured after 24 hrs by MTS assay
Summary of the method: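 Huh-7 cells (DMEM with glutaMAX-I, 10% FBS, 37 °C, 5% CO₂), 6×10^4 per well, allowed 16 h before 24 h exposure to increasing compound concentrations (DMSO stocks 100 mM). Viability by MTS, formazan absorbance at 490 nm; CC50 derived. Mean ± SEM of 3 experiments.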

[4] = test system: Pseudomonas aeruginosa; assay: Antibacterial activity against Pseudomonas aeruginosa CIP A22 assessed as bacterial growth inhibition incubated for 24 hrs by optical density based microplate reader analysis; summary of the method: as §1
[5] = test system: Staphylococcus aureus; assay: Antibacterial activity against methicillin resistant Staphylococcus aureus DSM 13661 assessed as bacterial growth inhibition incubated for 24 hrs by optical density based microplate reader analysis
Summary of the method: (§2)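 Broth microdilution per CLSI, in triplicate: compounds as 5 mg/mL DMSO stocks (gentamicin 10 mg/mL stock as positive control), serially diluted 1:2 in LB. Wells inoculated with 10⁶ CFU/mL, 24 h at 37 °C, solvent-only negative control. OD630 read before and after incubation. MIC taken as the lowest-concentration clear well, i.e. no visible growth.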

[6] = test system: Escherichia coli; assay: Antibacterial activity against […] Escherichia coli CIP 54.8 assessed as bacterial growth inhibition incubated for 24 hrs by optical density based microplate reader analysis; summary of the method: as §2

Molecule	MIC [1] [mg/L]	MIC [2] [mg/L]	CC50 [3] [µM]	MIC [4] [mg/L]	MIC [5] [mg/L]	MIC [6] [mg/L]
C=C(C=O)[C@H]1CC=C2[C@H](OC(=O)/C(C)=C/C=C/CCCCC)CC[C@H](C(=O)O)[C@@]2(C)C1	1.56 (≈ 3.64 µM)	3.1 (≈ 7.23 µM)	184	> 50	3.1 (≈ 7.23 µM)	> 50
C=C(C=O)[C@H]1CC=C2[C@H](OC(=O)/C(C)=C/CCCCCCC)CC[C@H](C(=O)O)[C@@]2(C)C1	0.39 (≈ 0.906 µM)	1.56 (≈ 3.62 µM)	48.1	> 50	1.56 (≈ 3.62 µM)	> 50
GENTAMICIN	3.91	> 250	–	1.95	250	3.91

From ChEMBL document CHEMBL5252608, “Eremoxylarins D-J, Antibacterial Eremophilane Sesquiterpenes Discovered from an Endolichenic Strain of Xylaria hypoxylon” (J Nat Prod, 2023)
